What all share (conditions): dose 0.2-1 µM
The target of test [1] is Bromodomain-containing protein 7 (Homo sapiens) (UniProt Q9NPI1). Nature of the test: Binding affinity to biotinylated BRD7 (unknown origin) expressed in Escherichia coli at 0.2 to 1 uM by Biolayer Interferometric analysis. In short, it runs like this:
(§1)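 Bromodomains carrying a BirA biotin ligase targeting sequence, coexpressed with BirA in bacteria to give homogeneous in vivo biotin labelling, checked by mass spectrometry. Biotinylated proteins probed by biolayer interferometry with compound at two concentrations, 0.2 and 1.0 μM.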
A general note: In BLI a coated tip is dipped into the sample, and binding shifts an interference pattern.

Test [2] addresses Bromodomain-containing protein 2 (Homo sapiens) (UniProt P25440). Nature of the test: Binding affinity to biotinylated BRD2 bromodomain-1 (unknown origin) expressed in Escherichia coli at 0.2 to 1 uM by Biolayer Interferometric analysis. The procedure, abridged: as §1
In test [3] the target is Protein polybromo-1 (Homo sapiens) (UniProt Q86U86). The test can be described thus: Binding affinity to biotinylated PB1 bromodomain-5 (unknown origin) expressed in Escherichia coli at 0.2 to 1 uM by Biolayer Interferometric analysis. In short, it runs like this: as §1
In test [4] the target is Bromodomain testis-specific protein (Homo sapiens) (UniProt Q58F21). The test can be described thus: Binding affinity to biotinylated BRDT bromodomain-1 (unknown origin) expressed in Escherichia coli at 0.2 to 1 uM by Biolayer Interferometric analysis. In short, it runs like this:
as §1

Test [5] has as its target Histone acetyltransferase p300 (Homo sapiens) (UniProt Q09472). Nature of the test: Binding affinity to biotinylated EP300 (unknown origin) expressed in Escherichia coli at 0.2 to 1 uM by Biolayer Interferometric analysis. In short, it runs like this:
as §1

Test [6] addresses Bromodomain-containing protein 3 (Homo sapiens) (UniProt Q15059). Nature of the test: Binding affinity to biotinylated BRD3 bromodomain-1 (unknown origin) expressed in Escherichia coli at 0.2 to 1 uM by Biolayer Interferometric analysis. The procedure, abridged:
as §1

Test [7] has as its target Protein polybromo-1 (Homo sapiens) (UniProt Q86U86). Nature of the test: Binding affinity to biotinylated PB1 bromodomain-1 (unknown origin) expressed in Escherichia coli at 0.2 to 1 uM by Biolayer Interferometric analysis. In short, it runs like this:
as §1

Test [8] has as its target Histone-lysine N-methyltransferase ASH1L (Homo sapiens) (UniProt Q9NR48). The test can be described thus: Binding affinity to biotinylated ASH1L bromodomain (unknown origin) expressed in Escherichia coli at 0.2 to 1 uM by Biolayer Interferometric analysis. The procedure, abridged: as §1
Test [9] addresses Bromodomain testis-specific protein (Homo sapiens) (UniProt Q58F21). The test can be described thus: Binding affinity to biotinylated BRDT bromodomain-2 (unknown origin) expressed in Escherichia coli at 0.2 to 1 uM by Biolayer Interferometric analysis. The procedure, abridged:
as §1

In test [10] the target is Histone acetyltransferase KAT2A (Homo sapiens) (UniProt Q92830). The test can be described thus: Binding affinity to biotinylated GCN5L2 (unknown origin) expressed in Escherichia coli at 0.2 to 1 uM by Biolayer Interferometric analysis. In short, it runs like this: as §1
The target in test [11] is Protein polybromo-1 (Homo sapiens) (UniProt Q86U86). Nature of the test: Binding affinity to biotinylated PB1 bromodomain-2 (unknown origin) expressed in Escherichia coli at 0.2 to 1 uM by Biolayer Interferometric analysis. In short, it runs like this:
as §1

Test [12] shares this target. The test can be described thus: Binding affinity to biotinylated PB1 bromodomain-6 (unknown origin) expressed in Escherichia coli at 0.2 to 1 uM by Biolayer Interferometric analysis. The procedure, abridged: as §1
In test [13] the target is SWI/SNF-related matrix-associated actin-dependent regulator of chromatin subfamily A member 2 (Homo sapiens, UniProt P51531). Nature of the test: Binding affinity to biotinylated SMARCA2 (unknown origin) expressed in Escherichia coli at 0.2 to 1 uM by Biolayer Interferometric analysis. In short, it runs like this:
as §1

For test [14], the target named is Transcription initiation factor TFIID subunit 1 (Homo sapiens) (UniProt P21675). The test can be described thus: Binding affinity to biotinylated TAF1 bromodomain-1 (unknown origin) expressed in Escherichia coli at 0.2 to 1 uM by Biolayer Interferometric analysis. The procedure, abridged: as §1
Test [15] has as its target ATPase family AAA domain-containing protein 2B (Homo sapiens) (UniProt Q9ULI0). The test can be described thus: Binding affinity to biotinylated KIAA1240 (unknown origin) expressed in Escherichia coli at 0.2 to 1 uM by Biolayer Interferometric analysis. In short, it runs like this: as §1
The target of test [16] is Bromodomain and WD repeat-containing protein 1 (Homo sapiens) (UniProt Q9NSI6). Nature of the test: Binding affinity to biotinylated WDR9 (unknown origin) expressed in Escherichia coli at 0.2 to 1 uM by Biolayer Interferometric analysis. The procedure, abridged:
as §1

Test [17] has as its target CREB-binding protein (Homo sapiens) (UniProt Q92793). Nature of the test: Binding affinity to biotinylated CREBBP (unknown origin) expressed in Escherichia coli at 0.2 to 1 uM by Biolayer Interferometric analysis. In short, it runs like this:
as §1

For test [18], the target named is Bromodomain-containing protein 4 (Homo sapiens) (UniProt O60885). The test can be described thus: Binding affinity to biotinylated BRD4 bromodomain-1 (unknown origin) expressed in Escherichia coli at 0.2 to 1 uM by Biolayer Interferometric analysis. In short, it runs like this:
as §1

Test [19] concerns the target SWI/SNF-related matrix-associated actin-dependent regulator of chromatin subfamily A member 4 (Homo sapiens, UniProt P51532). Nature of the test: Binding affinity to biotinylated SMARCA4 (unknown origin) expressed in Escherichia coli at 0.2 to 1 uM by Biolayer Interferometric analysis. The procedure, abridged: as §1
The target of test [20] is Bromodomain-containing protein 4 (Homo sapiens) (UniProt O60885). Nature of the test: Binding affinity to biotinylated BRD4 bromodomain-2 (unknown origin) expressed in Escherichia coli at 0.2 to 1 uM by Biolayer Interferometric analysis. In short, it runs like this: as §1
The target in test [21] is Transcription initiation factor TFIID subunit 1-like (Homo sapiens) (UniProt Q8IZX4). The test can be described thus: Binding affinity to biotinylated TAF1L bromodomain-1 (unknown origin) expressed in Escherichia coli at 0.2 to 1 uM by Biolayer Interferometric analysis. The procedure, abridged: as §1
In test [22] the target is T1, Bromodomain-containing protein 9 (Homo sapiens) (UniProt Q9H8M2).
T1 sequence (whole entry): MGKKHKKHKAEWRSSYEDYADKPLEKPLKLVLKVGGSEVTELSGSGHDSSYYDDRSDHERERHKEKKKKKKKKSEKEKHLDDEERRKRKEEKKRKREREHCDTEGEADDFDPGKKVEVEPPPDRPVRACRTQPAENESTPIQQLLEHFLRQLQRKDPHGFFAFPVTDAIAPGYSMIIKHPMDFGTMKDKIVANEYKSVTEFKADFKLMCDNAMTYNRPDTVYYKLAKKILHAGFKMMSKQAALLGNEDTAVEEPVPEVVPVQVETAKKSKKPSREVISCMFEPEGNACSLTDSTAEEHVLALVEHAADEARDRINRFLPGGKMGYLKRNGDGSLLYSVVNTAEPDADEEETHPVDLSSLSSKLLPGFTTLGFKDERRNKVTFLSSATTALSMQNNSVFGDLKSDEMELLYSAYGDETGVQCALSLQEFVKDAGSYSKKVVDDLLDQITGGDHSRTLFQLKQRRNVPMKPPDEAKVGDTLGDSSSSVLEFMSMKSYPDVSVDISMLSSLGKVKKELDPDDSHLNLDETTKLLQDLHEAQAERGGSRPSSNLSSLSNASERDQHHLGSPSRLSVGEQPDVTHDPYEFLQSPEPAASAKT
The test can be described thus: Binding affinity to biotinylated BRD9 (unknown origin) expressed in Escherichia coli at 0.2 to 1 uM by Biolayer Interferometric analysis. The procedure, abridged: as §1

The target of test [23] is ATPase family AAA domain-containing protein 2 (Homo sapiens) (UniProt Q6PL18). The test can be described thus: Binding affinity to biotinylated ATAD2 (unknown origin) expressed in Escherichia coli at 0.2 to 1 uM by Biolayer Interferometric analysis. The procedure, abridged:
as §1

Test [24] deals with Bromodomain-containing protein 3 (Homo sapiens) (UniProt Q15059). The test can be described thus: Binding affinity to biotinylated BRD3 bromodomain-2 (unknown origin) expressed in Escherichia coli at 0.2 to 1 uM by Biolayer Interferometric analysis. The procedure, abridged:
as §1

Active and inactive are the calls of the source. The rule behind the calls is not given here.

Protein polybromo-1 (Homo sapiens), sequence (Q86U86 whole entry): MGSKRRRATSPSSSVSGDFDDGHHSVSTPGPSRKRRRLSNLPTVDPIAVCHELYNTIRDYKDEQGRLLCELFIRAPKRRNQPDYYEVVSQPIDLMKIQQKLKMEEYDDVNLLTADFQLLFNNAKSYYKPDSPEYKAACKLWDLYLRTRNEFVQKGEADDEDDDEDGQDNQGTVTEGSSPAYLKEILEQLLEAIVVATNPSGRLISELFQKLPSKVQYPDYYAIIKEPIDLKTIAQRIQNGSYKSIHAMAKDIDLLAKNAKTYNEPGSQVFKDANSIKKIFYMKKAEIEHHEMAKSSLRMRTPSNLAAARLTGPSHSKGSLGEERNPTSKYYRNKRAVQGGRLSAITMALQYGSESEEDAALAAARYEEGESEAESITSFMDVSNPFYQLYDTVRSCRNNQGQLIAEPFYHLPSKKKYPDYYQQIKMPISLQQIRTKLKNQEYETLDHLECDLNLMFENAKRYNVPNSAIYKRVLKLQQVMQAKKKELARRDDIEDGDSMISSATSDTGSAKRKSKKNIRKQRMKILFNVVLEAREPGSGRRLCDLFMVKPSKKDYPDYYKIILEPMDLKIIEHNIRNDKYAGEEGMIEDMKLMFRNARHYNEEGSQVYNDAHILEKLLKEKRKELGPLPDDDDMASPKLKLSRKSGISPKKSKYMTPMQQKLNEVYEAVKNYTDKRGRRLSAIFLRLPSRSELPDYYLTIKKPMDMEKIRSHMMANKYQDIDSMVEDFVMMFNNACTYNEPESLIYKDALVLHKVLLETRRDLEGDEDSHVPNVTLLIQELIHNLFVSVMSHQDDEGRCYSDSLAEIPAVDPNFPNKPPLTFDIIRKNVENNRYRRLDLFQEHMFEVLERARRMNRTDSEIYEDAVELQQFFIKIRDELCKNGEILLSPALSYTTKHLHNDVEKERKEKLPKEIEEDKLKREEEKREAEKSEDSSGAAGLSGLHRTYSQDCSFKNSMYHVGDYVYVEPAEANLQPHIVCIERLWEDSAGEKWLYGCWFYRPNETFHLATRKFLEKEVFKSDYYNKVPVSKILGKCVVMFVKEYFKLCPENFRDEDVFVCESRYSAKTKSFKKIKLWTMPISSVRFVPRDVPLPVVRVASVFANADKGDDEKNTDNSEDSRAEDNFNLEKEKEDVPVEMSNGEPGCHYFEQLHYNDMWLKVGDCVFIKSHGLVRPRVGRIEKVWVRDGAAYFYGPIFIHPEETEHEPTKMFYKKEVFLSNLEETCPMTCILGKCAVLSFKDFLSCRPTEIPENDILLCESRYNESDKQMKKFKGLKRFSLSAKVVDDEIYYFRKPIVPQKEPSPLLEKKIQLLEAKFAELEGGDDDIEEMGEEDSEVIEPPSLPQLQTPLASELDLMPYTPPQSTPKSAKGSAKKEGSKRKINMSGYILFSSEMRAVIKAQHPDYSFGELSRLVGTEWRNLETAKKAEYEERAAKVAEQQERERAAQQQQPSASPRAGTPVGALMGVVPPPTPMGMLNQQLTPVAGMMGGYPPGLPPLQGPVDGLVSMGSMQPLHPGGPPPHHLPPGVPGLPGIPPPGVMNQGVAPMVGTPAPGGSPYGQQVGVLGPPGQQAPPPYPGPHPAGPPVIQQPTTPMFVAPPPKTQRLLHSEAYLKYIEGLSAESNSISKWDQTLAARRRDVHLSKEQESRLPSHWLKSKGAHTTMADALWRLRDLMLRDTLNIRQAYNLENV
Bromodomain-containing protein 3 (Homo sapiens), sequence (Q15059 2-726 limits assumed): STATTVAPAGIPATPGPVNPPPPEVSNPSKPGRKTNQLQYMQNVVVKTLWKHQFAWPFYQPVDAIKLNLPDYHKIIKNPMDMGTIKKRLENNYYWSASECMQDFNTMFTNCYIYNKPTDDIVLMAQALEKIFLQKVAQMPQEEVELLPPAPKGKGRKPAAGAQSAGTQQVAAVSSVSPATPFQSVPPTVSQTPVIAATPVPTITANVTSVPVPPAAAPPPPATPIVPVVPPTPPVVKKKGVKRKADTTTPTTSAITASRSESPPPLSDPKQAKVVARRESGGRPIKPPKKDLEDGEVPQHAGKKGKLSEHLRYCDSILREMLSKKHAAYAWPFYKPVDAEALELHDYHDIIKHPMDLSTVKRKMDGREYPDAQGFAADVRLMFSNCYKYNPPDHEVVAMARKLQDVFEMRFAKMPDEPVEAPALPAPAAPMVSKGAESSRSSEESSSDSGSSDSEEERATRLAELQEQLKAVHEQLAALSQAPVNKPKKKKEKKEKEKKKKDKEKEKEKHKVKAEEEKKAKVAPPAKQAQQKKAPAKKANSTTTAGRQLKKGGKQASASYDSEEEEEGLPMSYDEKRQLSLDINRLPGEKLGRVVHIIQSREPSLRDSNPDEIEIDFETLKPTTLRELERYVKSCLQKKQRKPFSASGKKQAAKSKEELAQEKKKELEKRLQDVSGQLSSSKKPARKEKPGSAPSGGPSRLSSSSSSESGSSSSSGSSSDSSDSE
Bromodomain and WD repeat-containing protein 1 (Homo sapiens), sequence (Q9NSI6 whole entry): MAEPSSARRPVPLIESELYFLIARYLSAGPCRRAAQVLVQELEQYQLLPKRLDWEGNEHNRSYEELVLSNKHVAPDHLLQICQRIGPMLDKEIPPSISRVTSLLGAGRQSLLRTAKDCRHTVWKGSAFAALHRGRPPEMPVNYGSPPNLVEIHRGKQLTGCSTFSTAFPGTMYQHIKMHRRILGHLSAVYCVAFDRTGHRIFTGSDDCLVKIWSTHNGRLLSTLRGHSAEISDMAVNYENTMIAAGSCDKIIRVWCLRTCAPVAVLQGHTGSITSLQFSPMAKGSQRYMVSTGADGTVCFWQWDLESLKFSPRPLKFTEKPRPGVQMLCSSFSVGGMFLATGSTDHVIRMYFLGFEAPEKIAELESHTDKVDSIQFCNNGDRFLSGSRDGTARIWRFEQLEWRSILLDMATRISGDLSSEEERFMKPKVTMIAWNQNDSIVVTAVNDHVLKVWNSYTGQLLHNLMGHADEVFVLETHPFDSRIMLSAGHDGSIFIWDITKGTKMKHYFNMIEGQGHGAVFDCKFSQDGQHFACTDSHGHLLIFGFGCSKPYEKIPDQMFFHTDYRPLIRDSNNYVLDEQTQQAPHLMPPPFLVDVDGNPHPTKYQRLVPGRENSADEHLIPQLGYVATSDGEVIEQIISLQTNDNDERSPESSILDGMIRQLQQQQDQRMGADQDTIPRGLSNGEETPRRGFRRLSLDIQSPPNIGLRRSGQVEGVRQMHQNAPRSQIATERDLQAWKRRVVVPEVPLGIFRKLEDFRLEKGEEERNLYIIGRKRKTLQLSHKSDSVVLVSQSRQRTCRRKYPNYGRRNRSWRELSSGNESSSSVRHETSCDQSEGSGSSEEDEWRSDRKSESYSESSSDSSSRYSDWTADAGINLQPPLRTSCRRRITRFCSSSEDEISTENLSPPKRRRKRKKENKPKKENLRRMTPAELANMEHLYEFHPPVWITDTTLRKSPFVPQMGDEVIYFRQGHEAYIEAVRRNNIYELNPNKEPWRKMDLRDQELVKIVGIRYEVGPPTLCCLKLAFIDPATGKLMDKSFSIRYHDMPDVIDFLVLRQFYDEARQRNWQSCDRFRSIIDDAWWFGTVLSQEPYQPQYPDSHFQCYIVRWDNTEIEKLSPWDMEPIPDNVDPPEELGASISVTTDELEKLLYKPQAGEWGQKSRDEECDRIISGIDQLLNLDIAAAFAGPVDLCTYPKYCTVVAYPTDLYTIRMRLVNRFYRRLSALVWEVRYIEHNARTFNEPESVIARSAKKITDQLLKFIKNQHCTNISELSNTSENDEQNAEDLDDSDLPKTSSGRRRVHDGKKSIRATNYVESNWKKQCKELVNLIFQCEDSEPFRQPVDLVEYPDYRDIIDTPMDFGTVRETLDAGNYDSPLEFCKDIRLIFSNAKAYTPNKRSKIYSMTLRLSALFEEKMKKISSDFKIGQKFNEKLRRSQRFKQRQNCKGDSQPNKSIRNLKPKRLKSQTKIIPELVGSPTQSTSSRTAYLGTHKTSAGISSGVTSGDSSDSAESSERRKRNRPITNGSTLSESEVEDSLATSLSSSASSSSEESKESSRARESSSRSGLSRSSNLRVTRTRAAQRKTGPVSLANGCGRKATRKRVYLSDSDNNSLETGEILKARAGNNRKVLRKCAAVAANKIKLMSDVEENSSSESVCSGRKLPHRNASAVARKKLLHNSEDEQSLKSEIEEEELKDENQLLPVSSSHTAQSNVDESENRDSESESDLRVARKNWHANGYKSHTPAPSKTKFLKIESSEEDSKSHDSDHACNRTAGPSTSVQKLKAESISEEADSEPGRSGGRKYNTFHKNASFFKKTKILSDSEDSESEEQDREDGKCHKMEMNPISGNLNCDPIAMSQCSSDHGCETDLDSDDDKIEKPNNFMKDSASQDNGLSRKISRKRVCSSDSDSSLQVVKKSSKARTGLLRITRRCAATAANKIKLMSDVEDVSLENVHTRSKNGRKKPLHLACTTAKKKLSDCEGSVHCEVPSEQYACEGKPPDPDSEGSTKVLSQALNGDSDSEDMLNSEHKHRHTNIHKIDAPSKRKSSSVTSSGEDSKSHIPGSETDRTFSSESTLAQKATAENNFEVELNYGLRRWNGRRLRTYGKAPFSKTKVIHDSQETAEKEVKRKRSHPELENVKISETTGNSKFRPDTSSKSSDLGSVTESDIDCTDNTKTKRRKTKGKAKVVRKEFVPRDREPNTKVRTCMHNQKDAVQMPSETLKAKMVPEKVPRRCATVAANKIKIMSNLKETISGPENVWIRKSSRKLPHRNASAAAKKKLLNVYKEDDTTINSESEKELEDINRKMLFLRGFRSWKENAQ

As for `CCCOc1ccn2c(C(C)=O)cc(-c3ccccc3S(C)(=O)=O)c2c1`, the result in test [1], in test [2], in test [3], in [4], in test [5] and in test [6] was inactive. Besides, the outcome in [7], in test [8], in test [9], in test [10], in test [11] and in [12] was inactive. The outcome in [13], in test [14], in test [15], in test [16], in test [17] and in [18] was inactive. The outcome in test [19], in test [20], in test [21], in test [23] and in [24] was inactive. In test [22], the result was Active.

Turning to `CCCOc1ccn2c(C(C)=O)cc(-c3cccc(OC)c3)c2c1`, the result in [1], in test [2], in [3], in [4], in test [5] and in [6] was inactive. The result in test [7], in test [8], in [9], in test [10], in [11] and in test [12] was inactive. Besides, the outcome in test [13], in [14], in test [15], in test [16], in test [17] and in test [18] was inactive. Besides, the result in test [19], in [20], in [21], in [23] and in [24] was inactive. Also, the outcome in test [22] was Active.

The values are drawn from ChEMBL document CHEMBL5712886, “Discovery and Characterization of GSK2801, a Selective Chemical Probe for the Bromodomains BAZ2A and BAZ2B” (J Med Chem, 2016).
